Calls of active or inactive are those of the source. The calls are words filed in the database; no cut-off is given here.
Columns and labels:
Pseudomonas aeruginosa [1] = experiment: Antimicrobial activity against Pseudomonas aeruginosa K799/61 at 2 mM incubated for 20 hrs by agar diffusion assay; format: functional; conditions: K799/61, 20 h, read-out: DIZ
Outline: (§1)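 The test solution was made as 20 mM in DMSO and diluted 10-fold in MeOH to 2 mM. Overnight LB cultures were adjusted to a 0.5 McFarland standard ([…] in 0.9% saline), and 0.1 mL was seeded into 34 mL Mueller-Hinton No. 2 agar at 47–50 °C. 50 μL was placed in 9.0 mm wells. Plates were incubated at 37 °C for 20 h, and inhibition zone diameters were measured by caliper.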

Pseudomonas aeruginosa [2] = experiment: Antimicrobial activity against wild type Pseudomonas aeruginosa K799 at 2 mM incubated for 20 hrs by agar diffusion assay; format: functional; conditions: K799, 20 h, read-out: DIZ; outline: as §1
Micrococcus luteus [3] = experiment: Antimicrobial activity against Micrococcus luteus ATCC 10240 at 2 mM incubated for 20 hrs by agar diffusion assay; format: functional; conditions: for zone of inhibition at 2000 µM: ATCC 10240, 20 h, read-out: DIZ; outline: as §1
Acinetobacter baumannii [4] = experiment: Antimicrobial activity against Acinetobacter baumannii ATCC 17961 at 2 mM incubated for 20 hrs by agar diffusion assay; format: functional; conditions: for zone of inhibition at 2000 µM: ATCC 17961, 20 h, read-out: DIZ; outline: as §1
Burkholderia dolosa = experiment: Antimicrobial activity against Burkholderia dolosa at 2 mM incubated for 20 hrs by agar diffusion assay; format: functional; conditions: read-out: DIZ; outline: as §1
Mycolicibacterium vaccae [5] = experiment: Antimicrobial activity against Mycobacterium vaccae IMET 10670 at 2 mM incubated for 48 hrs by agar diffusion assay; format: functional; conditions: for zone of inhibition at 2000 µM: IMET 10670, 48 h, read-out: DIZ
Outline: (§2)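 Seeded-agar well diffusion: 2 mM test solution (from 20 mM DMSO stock, diluted 10-fold in MeOH), 50 μL per 9.0 mm well. Inoculum was 0.1 mL of a 0.5 McFarland saline suspension ([…]) in 34 mL Mueller-Hinton No. 2 agar. Incubation was at 37 °C for 48 h, with plates photographed after 3 days. Zone diameters were measured by caliper.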

Escherichia coli [6] = experiment: Antimicrobial activity against Escherichia coli DC2 assessed as very very unclear inhibition zone at 2 mM incubated for 20 hrs by agar diffusion assay; format: functional; conditions: DC2, 20 h, read-out: DIZ; outline: as §1
Bacillus spizizenii [7] = experiment: Antimicrobial activity against Bacillus subtilis ATCC 6633 at 2 mM incubated for 20 hrs by agar diffusion assay; format: functional; conditions: ATCC 6633, 20 h, read-out: DIZ; outline: as §1
Staphylococcus aureus [8] = experiment: Antimicrobial activity against Staphylococcus aureus SG511 at 2 mM incubated for 20 hrs by agar diffusion assay; format: functional; conditions: for zone of inhibition at 2000 µM: SG511, 20 h, read-out: DIZ; outline: as §1
Escherichia coli [9] = experiment: Antimicrobial activity against Escherichia coli DC0 at 2 mM incubated for 20 hrs by agar diffusion assay; format: functional; conditions: for zone of inhibition at 2000 µM: DC0, 20 h, read-out: DIZ; outline: as §1
Mycolicibacterium vaccae [10] = experiment: Antimicrobial activity against Mycobacterium vaccae IMET 10670 assessed as very unclear inhibition zone at 2 mM incubated for 48 hrs by agar diffusion assay; format: functional; conditions: IMET 10670, 48 h, read-out: DIZ; outline: as §2
[11] = Inhibition of beta-lactamase SHV-12 (unknown origin) using nitrocefin substrate incubated for 10 mins
Outline: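 SHV-12 was added as 50 μL of a 0.111 mg/mL solution and preincubated for 10 min at rt with inhibitor (final 160 μM to 3 nM, 1:3 dilutions). Buffer was 50 mM sodium phosphate pH 7 with 0.1 mg/mL BSA. Reaction was started with 10 μM nitrocefin and followed as OD 495 nm over time.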

[12] = Inhibition of beta-lactamase PAM-2035 (unknown origin) using nitrocefin substrate incubated for 10 mins
[13] = Inhibition of beta-lactamase NDM1 (unknown origin) using imipenem substrate incubated for 10 mins
Outline: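 NDM-1 was added as 50 μL of a 0.110 mg/mL solution and preincubated with inhibitor (final 160 μM to 3 nM, 8-point 1:3 series) for 10 min at rt. Buffer was 50 mM sodium phosphate pH 7 with 0.1 mg/mL BSA. 10 μM imipenem was then added, and its disappearance was monitored over time.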

[14] = Inhibition of beta-lactamase AmpC (unknown origin) using nitrocefin substrate incubated for 10 mins
Outline: (§3)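 Enzyme was preincubated with inhibitor at rt for 10 min in 50 mM sodium phosphate pH 7 with 0.1 mg/mL BSA. Inhibitor was tested at final concentrations of 160 μM to 3 nM (1:3 series, 8 points). Nitrocefin was then added at 50 μM, and hydrolysis was followed as OD 495 nm over time.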

Micrococcus luteus [15] = experiment: Antimicrobial activity against Micrococcus luteus ATCC 10240 assessed as unclear inhibition zone at 2 mM incubated for 20 hrs by agar diffusion assay; format: functional; conditions: ATCC 10240, 20 h, read-out: DIZ; outline: as §1
Staphylococcus aureus [16] = experiment: Antimicrobial activity against Staphylococcus aureus SG511 assessed as unclear inhibition zone at 2 mM incubated for 20 hrs by agar diffusion assay; format: functional; conditions: SG511, 20 h, read-out: DIZ; outline: as §1
[17] = Inhibition of beta-lactamase OXA-48 (unknown origin) using nitrocefin substrate incubated for 10 mins; outline: as §3
[18] = Inhibition of beta-lactamase CTX-M-14 (unknown origin) using nitrocefin substrate incubated for 10 mins; outline: as §3
Escherichia coli [19] = experiment: Antimicrobial activity against Escherichia coli DC2 at 2 mM incubated for 20 hrs by agar diffusion assay; format: functional; conditions: for zone of inhibition at 2000 µM: DC2, 20 h, read-out: DIZ; outline: as §1
[20] = Inhibition of beta-lactamase KPC-2 (unknown origin) using nitrocefin substrate incubated for 10 mins; outline: as §3
Bacillus spizizenii [21] = experiment: Antimicrobial activity against Bacillus subtilis ATCC 6633 assessed as unclear inhibition zone at 2 mM incubated for 20 hrs by agar diffusion assay; format: functional; conditions: ATCC 6633, 20 h, read-out: DIZ; outline: as §1
Acinetobacter baumannii [22] = experiment: Antimicrobial activity against Acinetobacter baumannii ATCC 17961 assessed as unclear inhibition zone at 2 mM incubated for 20 hrs by agar diffusion assay; format: functional; conditions: ATCC 17961, 20 h, read-out: DIZ; outline: as §1
Mycolicibacterium vaccae [23] = experiment: Antimicrobial activity against Mycobacterium vaccae IMET 10670 assessed as unclear inhibition zone at 2 mM incubated for 48 hrs by agar diffusion assay; format: functional; conditions: IMET 10670, 48 h, read-out: DIZ; outline: as §2
Bacillus spizizenii [24] = experiment: Antimicrobial activity against Bacillus subtilis ATCC 6633 assessed as very unclear inhibition zone at 2 mM incubated for 20 hrs by agar diffusion assay; format: functional; conditions: ATCC 6633, 20 h, read-out: DIZ; outline: as §1
[25] = Inhibition of beta-lactamase VIM-1 (unknown origin) using nitrocefin substrate incubated for 10 mins
Micrococcus luteus [26] = experiment: Antimicrobial activity against Micrococcus luteus ATCC 10240 assessed as very unclear inhibition zone at 2 mM incubated for 20 hrs by agar diffusion assay; format: functional; conditions: ATCC 10240, 20 h, read-out: DIZ; outline: as §1
Staphylococcus aureus [27] = experiment: Antimicrobial activity against Staphylococcus aureus SG511 assessed as very unclear inhibition zone at 2 mM incubated for 20 hrs by agar diffusion assay; format: functional; conditions: SG511, 20 h, read-out: DIZ; outline: as §1

| SMILES | zone of inhibition at 2000 µM (Pseudomonas aeruginosa [1]) [mm] | zone of inhibition at 2000 µM (Pseudomonas aeruginosa [2]) [mm] | zone of inhibition at 2000 µM (Micrococcus luteus [3]) [mm] | zone of inhibition at 2000 µM (Acinetobacter baumannii [4]) [mm] | zone of inhibition at 2000 µM (Burkholderia dolosa) [mm] | zone of inhibition at 2000 µM (Escherichia coli [6]) [mm] | zone of inhibition at 2000 µM (Bacillus spizizenii [7]) [mm] | diameter of the inhibition zone (DIZ) (Staphylococcus aureus [8]) | zone of inhibition at 2000 µM (Escherichia coli [9]) [mm] | zone of inhibition at 2000 µM (Escherichia coli [19]) [mm] | zone of inhibition at 2000 µM (Mycolicibacterium vaccae [5]) [mm] | zone of inhibition at 2000 µM (Staphylococcus aureus [8]) [mm] | other results |
| --- | --- | --- | --- | --- | --- | --- | --- | --- | --- | --- | --- | --- | --- |
| Cc1ccc(S(=O)(=O)ON2C(=O)CC2CSC2=NCCS2)cc1 (centres undefined) | 0 | 0 | 0 | 0 | 0 | 14 | 0 | Active | 0 | – | – | – | diameter of the inhibition zone (DIZ) (Mycolicibacterium vaccae [5]): Active |
| O=C1CC(CBr)N1OS(=O)(=O)c1cccc2ccccc12 (centres undefined) | 0 | 0 | – | 0 | 0 | – | 12 | – | 0 | 0 | – | – | zone of inhibition at 2000 µM (Mycolicibacterium vaccae [10]): 16 mm; Ki [11]: 0.198 µM; Ki [12]: > 160 µM; Ki [13]: > 160 µM; Ki [14]: > 160 µM; zone of inhibition at 2000 µM (Micrococcus luteus [15]): 13.5 mm; zone of inhibition at 2000 µM (Staphylococcus aureus [16]): 14 mm; Ki [17]: 4.67 µM; Ki [18]: > 160 µM; Ki [20]: > 160 µM |
| Cc1ccc(S(=O)(=O)ON2C(=O)CC2Cn2cc(CNC(=O)c3cc(C(F)(F)F)ccc3Cl)nn2)cc1 (centres undefined) | 0 | 0 | – | – | 0 | – | – | Active | 0 | 0 | 0 | – | zone of inhibition at 2000 µM (Micrococcus luteus [15]): 13 mm; zone of inhibition at 2000 µM (Bacillus spizizenii [21]): 13 mm; zone of inhibition at 2000 µM (Acinetobacter baumannii [22]): 13 mm |
| CN(C)c1cccc2c(S(=O)(=O)ON3C(=O)CC3CBr)cccc12 (centres undefined) | 0 | 0 | 12 | 0 | 0 | 14 | 0 | – | – | – | 16 | 13 | diameter of the inhibition zone (DIZ) (Escherichia coli [9]): Active |
| COc1ccc(S(=O)(=O)ON2C(=O)CC2CBr)cc1 (centres undefined) | 0 | 0 | 0 | 0 | 0 | 15 | – | – | 0 | – | – | 0 | zone of inhibition at 2000 µM (Mycolicibacterium vaccae [23]): 17 mm; zone of inhibition at 2000 µM (Bacillus spizizenii [24]): 11 mm |
| O=C1CC(CBr)N1OS(=O)(=O)c1ccc2ccccc2c1 (centres undefined) | 0 | 0 | 12 | 0 | 0 | 15 | 13 | – | 0 | – | 17 | 13 | Ki [11]: 0.19 µM; Ki [12]: > 160 µM; Ki [25]: > 160 µM; Ki [13]: > 160 µM; Ki [14]: > 160 µM; Ki [17]: > 160 µM; Ki [18]: > 160 µM; zone of inhibition at 2000 µM (Bacillus spizizenii [21]): 17 mm; Ki [20]: > 160 µM |
| O=C1CC(CBr)N1OS(=O)(=O)c1ccc([N+](=O)[O-])cc1[N+](=O)[O-] (centres undefined) | 0 | 0 | – | 0 | 0 | 15 | 22 | – | 0 | – | 32 | – | zone of inhibition at 2000 µM (Micrococcus luteus [26]): 16 mm; zone of inhibition at 2000 µM (Staphylococcus aureus [16]): 14 mm; zone of inhibition at 2000 µM (Staphylococcus aureus [27]): 23 mm |
| CCOC(=O)c1cn(CC2CC(=O)N2OS(=O)(=O)c2ccc(C)cc2)nn1 (centres undefined) | 0 | 0 | 0 | 0 | 0 | – | – | – | 0 | 0 | 0 | 0 | zone of inhibition at 2000 µM (Bacillus spizizenii [24]): 15 mm |
| Cc1ccc(S(=O)(=O)ON2C(=O)CC2CBr)cc1 (centres undefined) | 0 | 0 | – | – | 0 | 13 | – | Active | 0 | – | – | – | diameter of the inhibition zone (DIZ) (Micrococcus luteus [3]): Active; zone of inhibition at 2000 µM (Mycolicibacterium vaccae [23]): 17 mm; diameter of the inhibition zone (DIZ) (Acinetobacter baumannii [4]): Active; zone of inhibition at 2000 µM (Bacillus spizizenii [24]): 11 mm |
| O=C1CC(CBr)N1OS(=O)(=O)c1ccc([N+](=O)[O-])cc1 (centres undefined) | 0 | 0 | 0 | 11 | 0 | 14 | 14 | Active | 0 | – | 0 | – | – |
| O=C1CC(CBr)N1OS(=O)(=O)c1cccs1 (centres undefined) | 0 | 0 | 0 | 0 | 0 | 16 | 0 | – | 0 | – | 0 | 0 | – |
| Cc1ccc(S(=O)(=O)ON2C(=O)CC2Cn2cc(CNC(=O)c3ccccc3)nn2)cc1 (centres undefined) | 0 | 0 | 0 | 0 | 0 | – | 0 | – | 0 | 0 | 0 | 0 | – |
| CC(C)c1cc(C(C)C)c(S(=O)(=O)ON2C(=O)CC2CBr)c(C(C)C)c1 (centres undefined) | 0 | 0 | – | 0 | 0 | – | 0 | – | 0 | – | – | 0 | zone of inhibition at 2000 µM (Mycolicibacterium vaccae [23]): 14 mm; Ki [11]: > 160 µM; Ki [12]: > 160 µM; Ki [13]: > 160 µM; Ki [14]: > 160 µM; zone of inhibition at 2000 µM (Micrococcus luteus [26]): 19 mm; Ki [17]: > 160 µM; Ki [18]: > 160 µM; diameter of the inhibition zone (DIZ) (Escherichia coli [19]): Active; Ki [20]: > 160 µM |
